Test results published in ChEMBL document CHEMBL1126602, “L-beta-(2S,4S)- and L-alpha-(2S,4R)-dioxolanyl nucleosides as potential anti-HIV agents: asymmetric synthesis and structure-activity relationships” (J Med Chem, 1993).

Key:
[1] = test system: Human immunodeficiency virus 1; test: Effective concentration against HIV-1 strain LAV in human peripheral blood mononuclear (PBM) cells.; type: functional, organism-based
Summary of the method: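 Mitogen-stimulated human PBM cells infected with HIV-1 LAV at MOI 0.1 (set by limiting dilution in PBM cells). Compounds were added about 45 min after infection, diluted in medium from 40 mM DMSO stocks (final DMSO below 0.25%). Read-out was supernatant reverse transcriptase (RT) level. EC50 was taken from a median effect plot of dose-effect data.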

[2] = Cytotoxicity against uninfected PHA-stimulated peripheral blood mononuclear (PBM) cells; type: cell-based; conditions: Homo sapiens
Summary of the method: (§1)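 Uninfected cells were cultured with or without drug: PHA-stimulated human PBM cells for 6 days, Vero cells for 3 days, CEM cells for 6 days. Cells were then counted with trypan blue. Compounds came from 40 mM DMSO stocks diluted in medium (final DMSO below 0.25%). IC50 was derived from a median effect plot.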

Vero = test: Cytotoxic effect against vero cells.; type: cell-based; conditions: Chlorocebus sabaeus; summary of the method: as §1
CCRF-CEM [3] = test: Effective concentration for inhibition of virus production in human CEM cells; type: functional, cell-based
CCRF-CEM [4] = test: Cytotoxicity against uninfected PHA-stimulated CEM cells; type: cell-based; conditions: Homo sapiens; summary of the method: as §1

Question: For `Nc1nc(N)c2ncn([C@H]3CO[C@H](CO)O3)c2n1`, which EC50 [1] is on record?
Answer: The EC50 was 42.1 µM.

Question: For `Nc1nc(Cl)nc2c1ncn2[C@@H]1CO[C@H](CO)O1`, which EC50 [1] is on record?
Answer: The EC50 was 34.7 µM.

Question: What does the source list for `Nc1nc(O)c2ncn([C@H]3CO[C@H](CO)O3)c2n1`?
Answer: EC50 [1]: 102 µM; IC50 [2]: > 100 µM; IC50 (Vero): > 100 µM

Question: Which EC50 (CCRF-CEM [3]) does the source give for `Nc1ccn([C@H]2CO[C@@H](CO)O2)c(=O)n1` here?
Answer: Its EC50 is 0.009 µM.

Question: And the IC50 (CCRF-CEM [4])?
Answer: The IC50 was 12.8 µM.

Question: And the EC50 [1]?
Answer: The EC50 was 0.016 µM.

Question: And the IC50 [2]?
Answer: Its IC50 is 62 µM.

Question: Which EC50 [1] does the source give for `Nc1ccn([C@H]2CO[C@H](CO)O2)c(=O)n1` here?
Answer: The EC50 was 1.3 µM.

Question: And the IC50 [2]?
Answer: Its IC50 is over 10 µM.

Question: What about the IC50 (Vero) of the same compound?
Answer: The IC50 was 16.8 µM.

Question: Which EC50 [1] does the source give for `Nc1nc(Cl)nc2c1ncn2[C@H]1CO[C@H](CO)O1` here?
Answer: Its EC50 is 1.27 µM.

Question: Which EC50 [1] does the source give for `Nc1nc(N)c2ncn([C@@H]3CO[C@H](CO)O3)c2n1` here?
Answer: Its EC50 is 0.014 µM.

Question: With `Nc1nc(O)c2ncn([C@@H]3CO[C@H](CO)O3)c2n1` as the compound, how does the EC50 [1] read?
Answer: Its EC50 is 17.5 µM.

Question: What about the IC50 [2] of the same compound?
Answer: Its IC50 is over 100 µM.

Question: What about the IC50 (Vero) of the same compound?
Answer: The IC50 was over 100 µM.

Question: With `Nc1ccn([C@@H]2CO[C@H](CO)O2)c(=O)n1` [TROXACITABINE] as the compound, how does the EC50 [1] read?
Answer: The EC50 was 0.002 µM.

Question: And the IC50 [2]?
Answer: Its IC50 is over 10 µM.

Question: And the IC50 (Vero)?
Answer: The IC50 was 0.1 µM.

Question: Which IC50 [2] does the source give for `Cc1cn([C@H]2C[C@H](N=[N+]=[N-])[C@@H](CO)O2)c(=O)[nH]c1=O` [ZIDOVUDINE] here?
Answer: Its IC50 is over 100 µM.
